Measured values from ChEMBL document CHEMBL2046400, “Design, synthesis and antitumor activities of novel bis-aryl ureas derivatives as Raf kinase inhibitors” (Bioorg Med Chem, 2012).

Legend:
[1] = system: SMMC-7721; assay: Antiproliferative activity against human SMMC7721 cells after 72 hrs by MTT assay; type: functional, cell-based; settings: SMMC-7721, 72 h
Method in brief: (§1)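 RPMI-1640 with 10% fetal calf serum, 37 °C, 5% CO₂, 95% humidity. Cells seeded at 5.0 × 10³/well and grown 24 h, then exposed 72 h to a range of compound concentrations. MTT (5 mg/ml solution) added for a further 4 h at 37 °C. Formazan crystals dissolved and absorbance read at 570 nm. Each compound tested three times per cell line. IC50 reported as mean ± SD of three independent experiments.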

[2] = system: MDA-MB-231; assay: Antiproliferative activity against human MDA-MB-231 cells after 72 hrs by MTT assay; type: functional, cell-based; settings: MDA-MB-231, 72 h; method in brief: as §1
[3] = system: BGC-823; assay: Antiproliferative activity against human BGC823 cells after 72 hrs by MTT assay; type: functional, cell-based; settings: BGC-823, 72 h; method in brief: as §1
[4] = biological target: T1, RAF proto-oncogene serine/threonine-protein kinase (Homo sapiens, UniProt P04049); assay: Inhibition of C-Raf kinase-mediated phosphorylation of Mek using [33P]gammaATP after 20 mins by scintillation counting
Method in brief: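 The reaction was started with [γ-³³P]ATP (about 500 cpm/pmol) and run 20 min at 30 °C. It was then spotted onto a phosphocellulose mat, washed in 1% phosphoric acid, and counted by scintillation.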

[5] = biological target: Tyrosine-protein kinase JAK2 (Homo sapiens) (UniProt O60674); assay: Inhibition of JAK2 at 10 uM
[6] = biological target: Mast/stem cell growth factor receptor Kit (Homo sapiens) (UniProt P10721); assay: Inhibition of c-KIT at 10 uM
[7] = biological target: Platelet-derived growth factor receptor alpha (Homo sapiens) (UniProt P16234); assay: Inhibition of PDGFRalpha at 10 uM
[8] = Inhibition of PKA at 10 uM
[9] = biological target: RAC-alpha serine/threonine-protein kinase (Homo sapiens) (UniProt P31749); assay: Inhibition of AKT1 at 10 uM
[10] = biological target: Fibroblast growth factor receptor 1 (Homo sapiens) (UniProt P11362); assay: Inhibition of FGFR1 at 10 uM
[11] = biological target: Macrophage colony-stimulating factor 1 receptor (Homo sapiens) (UniProt P07333); assay: Inhibition of FMS at 10 uM
[12] = biological target: Hepatocyte growth factor receptor (Homo sapiens) (UniProt P08581); assay: Inhibition of c-MET at 10 uM
[13] = biological target: Focal adhesion kinase 1 (Homo sapiens) (UniProt Q05397); assay: Inhibition of PTK2 at 10 uM
[14] = biological target: Inhibitor of nuclear factor kappa-B kinase subunit beta (Homo sapiens) (UniProt O14920); assay: Inhibition of IKKbeta at 10 uM
[15] = biological target: Cyclin-dependent kinase 2 (Homo sapiens) (UniProt P24941); assay: Inhibition of CDK2 at 10 uM
[16] = biological target: T1, RAF proto-oncogene serine/threonine-protein kinase; assay: Inhibition of c-Raf at 10 uM
[17] = biological target: Serine/threonine-protein kinase PLK1 (Homo sapiens) (UniProt P53350); assay: Inhibition of PLK1 at 10 uM
[18] = biological target: Tyrosine-protein kinase Fyn (Homo sapiens) (UniProt P06241); assay: Inhibition of FYN at 10 uM
[19] = Inhibition of Abl at 10 uM
[20] = biological target: Vascular endothelial growth factor receptor 2 (Homo sapiens) (UniProt P35968); assay: Inhibition of VEGFR2 at 10 uM
[21] = biological target: Vascular endothelial growth factor receptor 2 (Homo sapiens) (UniProt P35968); assay: Inhibition of KDR at 10 uM
[22] = biological target: Angiopoietin-1 receptor (Homo sapiens) (UniProt Q02763); assay: Inhibition of TIE2 at 10 uM
[23] = biological target: Tyrosine-protein kinase SYK (Homo sapiens) (UniProt P43405); assay: Inhibition of SYK at 10 uM
[24] = biological target: Receptor-type tyrosine-protein kinase FLT3 (Homo sapiens) (UniProt P36888); assay: Inhibition of FLT3 at 10 uM

T1 sequence (P04049 whole entry): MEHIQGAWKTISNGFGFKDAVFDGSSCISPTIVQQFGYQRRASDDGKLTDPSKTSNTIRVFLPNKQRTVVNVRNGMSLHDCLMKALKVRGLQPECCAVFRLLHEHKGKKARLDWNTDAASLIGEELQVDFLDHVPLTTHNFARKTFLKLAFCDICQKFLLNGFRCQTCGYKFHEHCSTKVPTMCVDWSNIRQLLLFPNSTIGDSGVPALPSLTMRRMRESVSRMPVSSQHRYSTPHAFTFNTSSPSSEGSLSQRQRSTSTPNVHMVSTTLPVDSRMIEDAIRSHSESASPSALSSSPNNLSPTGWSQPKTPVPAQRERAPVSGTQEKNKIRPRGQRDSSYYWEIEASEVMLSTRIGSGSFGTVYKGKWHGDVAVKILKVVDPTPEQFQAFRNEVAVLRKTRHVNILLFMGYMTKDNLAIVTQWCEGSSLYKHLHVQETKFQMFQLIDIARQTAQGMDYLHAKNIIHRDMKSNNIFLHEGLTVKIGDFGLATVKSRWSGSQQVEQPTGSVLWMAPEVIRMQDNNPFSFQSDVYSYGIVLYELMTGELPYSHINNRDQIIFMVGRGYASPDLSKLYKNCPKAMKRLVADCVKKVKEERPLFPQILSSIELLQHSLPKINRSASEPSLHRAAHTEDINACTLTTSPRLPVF
Sequence of Vascular endothelial growth factor receptor 2 (Homo sapiens) (P35968 whole entry): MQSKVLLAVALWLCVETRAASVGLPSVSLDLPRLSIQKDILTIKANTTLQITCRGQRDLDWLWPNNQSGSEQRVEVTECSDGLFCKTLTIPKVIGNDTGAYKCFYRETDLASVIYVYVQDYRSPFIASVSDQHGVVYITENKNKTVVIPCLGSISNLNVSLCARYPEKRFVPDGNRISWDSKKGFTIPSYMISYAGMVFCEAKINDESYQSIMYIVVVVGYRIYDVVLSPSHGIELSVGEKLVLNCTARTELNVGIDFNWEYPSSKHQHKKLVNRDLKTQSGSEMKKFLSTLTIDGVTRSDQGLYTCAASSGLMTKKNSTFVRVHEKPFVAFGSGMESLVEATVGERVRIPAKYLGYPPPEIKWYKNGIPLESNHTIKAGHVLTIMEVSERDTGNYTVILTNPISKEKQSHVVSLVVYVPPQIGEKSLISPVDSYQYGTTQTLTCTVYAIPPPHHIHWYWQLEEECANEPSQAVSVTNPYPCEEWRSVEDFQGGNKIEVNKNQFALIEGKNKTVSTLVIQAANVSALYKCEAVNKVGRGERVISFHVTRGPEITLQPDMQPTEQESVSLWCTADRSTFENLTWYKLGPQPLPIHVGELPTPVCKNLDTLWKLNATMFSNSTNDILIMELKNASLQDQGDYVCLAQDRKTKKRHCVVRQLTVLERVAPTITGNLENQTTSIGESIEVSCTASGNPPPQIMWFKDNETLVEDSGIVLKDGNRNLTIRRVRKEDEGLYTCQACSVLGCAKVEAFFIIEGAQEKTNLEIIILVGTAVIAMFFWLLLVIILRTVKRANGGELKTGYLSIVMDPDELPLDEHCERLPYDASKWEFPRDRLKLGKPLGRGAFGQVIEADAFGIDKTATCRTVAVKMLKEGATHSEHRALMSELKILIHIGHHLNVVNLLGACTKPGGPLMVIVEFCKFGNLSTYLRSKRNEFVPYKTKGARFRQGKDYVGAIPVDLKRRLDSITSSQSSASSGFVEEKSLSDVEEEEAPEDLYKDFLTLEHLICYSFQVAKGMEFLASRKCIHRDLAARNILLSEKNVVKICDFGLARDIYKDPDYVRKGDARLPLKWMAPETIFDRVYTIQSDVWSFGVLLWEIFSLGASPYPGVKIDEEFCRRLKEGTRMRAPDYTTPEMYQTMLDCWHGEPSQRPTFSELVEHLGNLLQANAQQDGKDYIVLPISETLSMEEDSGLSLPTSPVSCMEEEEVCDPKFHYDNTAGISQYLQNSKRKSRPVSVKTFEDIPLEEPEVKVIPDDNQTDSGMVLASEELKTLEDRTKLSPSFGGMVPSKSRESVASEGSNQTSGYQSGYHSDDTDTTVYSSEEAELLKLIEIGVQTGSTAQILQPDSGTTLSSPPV
Sequence of Focal adhesion kinase 1 (Homo sapiens) (Q05397 2-1052 limits assumed): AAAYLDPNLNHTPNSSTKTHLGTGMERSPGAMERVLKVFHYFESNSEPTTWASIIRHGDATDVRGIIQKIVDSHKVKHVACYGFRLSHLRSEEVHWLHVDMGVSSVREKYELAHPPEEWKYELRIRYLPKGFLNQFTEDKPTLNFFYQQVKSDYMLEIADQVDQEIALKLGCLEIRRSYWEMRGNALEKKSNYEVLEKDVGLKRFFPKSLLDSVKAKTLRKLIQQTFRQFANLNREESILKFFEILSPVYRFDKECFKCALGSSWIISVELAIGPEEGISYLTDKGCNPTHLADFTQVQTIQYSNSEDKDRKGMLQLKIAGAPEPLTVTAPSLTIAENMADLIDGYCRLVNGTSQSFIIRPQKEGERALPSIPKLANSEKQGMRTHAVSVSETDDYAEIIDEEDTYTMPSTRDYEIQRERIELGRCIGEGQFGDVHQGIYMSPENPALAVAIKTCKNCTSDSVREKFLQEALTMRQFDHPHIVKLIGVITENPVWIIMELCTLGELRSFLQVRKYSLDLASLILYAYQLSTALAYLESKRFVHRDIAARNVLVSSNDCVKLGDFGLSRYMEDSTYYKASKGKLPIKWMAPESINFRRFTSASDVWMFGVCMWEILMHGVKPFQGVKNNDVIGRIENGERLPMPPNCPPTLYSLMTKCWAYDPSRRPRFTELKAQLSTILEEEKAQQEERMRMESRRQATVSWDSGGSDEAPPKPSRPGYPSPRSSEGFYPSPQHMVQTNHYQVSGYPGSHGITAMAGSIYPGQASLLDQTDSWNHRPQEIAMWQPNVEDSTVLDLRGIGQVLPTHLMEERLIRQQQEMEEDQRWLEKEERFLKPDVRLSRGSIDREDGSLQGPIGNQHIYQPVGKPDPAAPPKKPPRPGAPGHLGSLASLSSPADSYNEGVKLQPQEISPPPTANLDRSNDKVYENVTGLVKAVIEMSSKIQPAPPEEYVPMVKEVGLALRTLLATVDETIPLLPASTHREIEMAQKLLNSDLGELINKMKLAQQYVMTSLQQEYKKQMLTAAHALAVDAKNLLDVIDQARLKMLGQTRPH
Sequence of RAC-alpha serine/threonine-protein kinase (Homo sapiens) (P31749 whole entry): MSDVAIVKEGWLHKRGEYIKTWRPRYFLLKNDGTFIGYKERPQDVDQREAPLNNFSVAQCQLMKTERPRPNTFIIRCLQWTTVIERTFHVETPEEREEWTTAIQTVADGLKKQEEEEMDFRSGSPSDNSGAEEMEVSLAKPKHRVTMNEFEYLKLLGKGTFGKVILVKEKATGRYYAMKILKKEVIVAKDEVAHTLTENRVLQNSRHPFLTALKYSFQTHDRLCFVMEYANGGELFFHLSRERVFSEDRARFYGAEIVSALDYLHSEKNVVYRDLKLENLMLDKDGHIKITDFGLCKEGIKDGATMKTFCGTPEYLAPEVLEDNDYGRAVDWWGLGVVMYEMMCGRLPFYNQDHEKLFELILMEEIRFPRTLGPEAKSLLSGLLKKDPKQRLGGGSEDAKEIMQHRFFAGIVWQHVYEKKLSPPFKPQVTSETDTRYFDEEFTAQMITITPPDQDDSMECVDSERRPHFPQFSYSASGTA
Sequence of Hepatocyte growth factor receptor (Homo sapiens) (P08581 whole entry): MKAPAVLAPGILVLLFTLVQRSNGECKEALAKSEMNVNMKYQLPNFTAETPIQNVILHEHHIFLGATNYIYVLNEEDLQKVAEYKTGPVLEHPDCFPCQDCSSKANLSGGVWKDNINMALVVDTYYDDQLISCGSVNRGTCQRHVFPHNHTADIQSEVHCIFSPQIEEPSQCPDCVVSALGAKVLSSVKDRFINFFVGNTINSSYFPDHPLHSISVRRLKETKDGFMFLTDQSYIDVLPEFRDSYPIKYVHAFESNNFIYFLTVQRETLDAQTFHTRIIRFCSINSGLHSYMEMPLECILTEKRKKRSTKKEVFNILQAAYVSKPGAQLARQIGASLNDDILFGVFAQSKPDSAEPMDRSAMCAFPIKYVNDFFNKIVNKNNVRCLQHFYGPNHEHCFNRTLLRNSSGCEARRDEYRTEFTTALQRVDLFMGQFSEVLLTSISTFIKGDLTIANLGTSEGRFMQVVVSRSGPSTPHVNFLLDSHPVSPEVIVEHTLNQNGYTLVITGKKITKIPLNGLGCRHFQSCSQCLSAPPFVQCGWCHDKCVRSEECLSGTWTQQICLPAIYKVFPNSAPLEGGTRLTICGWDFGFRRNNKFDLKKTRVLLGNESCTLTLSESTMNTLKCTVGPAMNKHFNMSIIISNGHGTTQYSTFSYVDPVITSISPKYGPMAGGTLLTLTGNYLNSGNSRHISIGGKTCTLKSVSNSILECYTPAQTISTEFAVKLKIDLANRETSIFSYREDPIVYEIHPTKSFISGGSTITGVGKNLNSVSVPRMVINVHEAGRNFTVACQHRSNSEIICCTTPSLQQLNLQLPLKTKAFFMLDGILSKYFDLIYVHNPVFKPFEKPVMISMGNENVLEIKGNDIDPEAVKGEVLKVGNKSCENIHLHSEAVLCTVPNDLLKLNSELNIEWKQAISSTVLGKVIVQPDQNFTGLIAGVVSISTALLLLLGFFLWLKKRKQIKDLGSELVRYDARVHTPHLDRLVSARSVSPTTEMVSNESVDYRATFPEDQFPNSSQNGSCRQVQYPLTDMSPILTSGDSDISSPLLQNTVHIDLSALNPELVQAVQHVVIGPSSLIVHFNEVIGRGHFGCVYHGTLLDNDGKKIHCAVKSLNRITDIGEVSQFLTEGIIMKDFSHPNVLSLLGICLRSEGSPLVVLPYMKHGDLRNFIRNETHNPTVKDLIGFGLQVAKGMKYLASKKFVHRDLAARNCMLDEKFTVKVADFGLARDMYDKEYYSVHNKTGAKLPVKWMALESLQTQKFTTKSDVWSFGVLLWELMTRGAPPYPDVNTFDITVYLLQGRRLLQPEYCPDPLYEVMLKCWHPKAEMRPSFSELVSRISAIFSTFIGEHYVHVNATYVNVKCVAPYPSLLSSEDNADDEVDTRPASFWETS

| SMILES | IC50 [1] [µM] | IC50 [2] [µM] | IC50 [3] [µM] | IC50 [4] [µM] | other results |
| --- | --- | --- | --- | --- | --- |
| COc1cc(NC(=O)Nc2ccc(Oc3ccnc(-c4ncc(C(F)(F)F)[nH]4)c3)cc2Cl)cc(OC)c1OC | > 100 | > 100 | > 100 | – | – |
| O=C(Nc1ccc(Cl)c(C(F)(F)F)c1)Nc1ccc(Oc2ccnc(-c3ncc(C(F)(F)F)[nH]3)c2)cc1Cl | 6.52 | 3.77 | 11.1 | 0.0221 | – |
| Cc1ccc(NC(=O)Nc2ccc(Oc3ccnc(-c4ncc(C(F)(F)F)[nH]4)c3)cc2Cl)cc1C(F)(F)F | 8.38 | 10.1 | 33.4 | 0.0467 | – |
| CNC(=O)c1cc(Oc2ccc(NC(=O)Nc3ccc(Cl)c(C(F)(F)F)c3)cc2)ccn1 [SORAFENIB] | 6.23 | 7.18 | 10.9 | – | – |
| O=C(Nc1ccc(F)c(C(F)(F)F)c1)Nc1ccc(Oc2ccnc(-c3ncc(C(F)(F)F)[nH]3)c2)cc1Cl | 5.72 | 8.21 | 17.7 | 0.0777 | – |
| O=C(Nc1cccc(C(F)(F)F)c1)Nc1ccc(Oc2ccnc(-c3ncc(C(F)(F)F)[nH]3)c2)cc1Cl | 9.72 | 14.2 | 23.2 | 0.0648 | – |
| O=C(Nc1ccc(Oc2ccnc(-c3ncc(C(F)(F)F)[nH]3)c2)cc1Cl)Nc1cc(C(F)(F)F)ccc1Cl | 5.29 | 7.03 | 14.2 | 0.0359 | – |
| O=C(Nc1ccc(Cl)c(Cl)c1)Nc1ccc(Oc2ccnc(-c3ncc(C(F)(F)F)[nH]3)c2)cc1Cl | 2.49 | 1.77 | 12.7 | 0.0165 | – |
| O=C(Nc1ccc(Oc2ccnc(-c3ncc(C(F)(F)F)[nH]3)c2)cc1)Nc1cc(C(F)(F)F)ccc1Cl | 6.84 | 7.83 | 18.4 | 0.0759 | – |

Further lines, with some results ahead:

| IC50 [1] [µM] | IC50 [2] [µM] | IC50 [3] [µM] | IC50 [4] [µM] | SMILES | other results |
| --- | --- | --- | --- | --- | --- |
| > 100 | 95.4 | > 100 | – | COc1ccc(NC(=O)Nc2ccc(Oc3ccnc(-c4ncc(C(F)(F)F)[nH]4)c3)cc2)cc1 | – |
| 44.6 | 25.4 | 66.8 | 0.0815 | O=C(Nc1ccc(Oc2ccnc(-c3ncc(C(F)(F)F)[nH]3)c2)cc1)Nc1ccc(Br)cc1F | – |
| 3.06 | 2.03 | 10.7 | 0.0131 | O=C(Nc1ccc(Oc2ccnc(-c3ncc(C(F)(F)F)[nH]3)c2)cc1)Nc1ccc(Cl)c(Cl)c1 | – |
| 92.4 | 63.2 | > 100 | – | O=C(Nc1ccc(Oc2ccnc(-c3ncc(C(F)(F)F)[nH]3)c2)cc1)Nc1ccc2c(c1)OCO2 | – |
| 87.7 | 44.8 | 97.7 | 0.148 | Cc1cc(NC(=O)Nc2ccc(Oc3ccnc(-c4ncc(C(F)(F)F)[nH]4)c3)cc2)no1 | – |
| 1.38 | 1.21 | 13.2 | 0.0106 | O=C(Nc1ccc(Oc2ccnc(-c3ncc(C(F)(F)F)[nH]3)c2)cc1)Nc1ccc(Cl)c(C(F)(F)F)c1 | inhibition [5]: 0%; inhibition [6]: 23.9%; inhibition [7]: 0%; inhibition [8]: 1.3%; inhibition [9]: 11.7%; inhibition [10]: 20.2%; inhibition [11]: 50.8%; inhibition [12]: 2.2%; inhibition [13]: 4.9%; inhibition [14]: 5.6%; inhibition [15]: 7.8%; inhibition [16]: 95.3%; inhibition [17]: 8.7%; inhibition [18]: 0.4%; inhibition [19]: 44.3%; inhibition [20]: 36.8%; inhibition [21]: 3.5%; inhibition [22]: 27.5%; inhibition [23]: 20.4%; inhibition [24]: 17.7% |
| 9.69 | 11.3 | 15.7 | 0.0692 | O=C(Nc1ccc(Oc2ccnc(-c3ncc(C(F)(F)F)[nH]3)c2)cc1)Nc1ccc(F)c(Cl)c1 | – |
| 57.9 | 76.6 | 84 | 0.12 | Cc1cccc(Cl)c1NC(=O)Nc1ccc(Oc2ccnc(-c3ncc(C(F)(F)F)[nH]3)c2)cc1 | – |
| 36.2 | 38.7 | 23.7 | 0.0949 | O=C(Nc1ccc(F)cc1)Nc1ccc(Oc2ccnc(-c3ncc(C(F)(F)F)[nH]3)c2)cc1 | – |
| 11.7 | 10.7 | 26.2 | 0.0878 | O=C(Nc1ccc(Oc2ccnc(-c3ncc(C(F)(F)F)[nH]3)c2)cc1)Nc1cccc(C(F)(F)F)c1 | – |
